# Experimental data: ChEMBL document CHEMBL4480427, “Further insights of selenium-containing analogues of WC-9 against Trypanosoma cruzi” (Bioorg Med Chem, 2019)
# Calls of active or inactive are those of the source. No cut-off for these calls is given here.
# System: not listed separately
# Test: Cytotoxicity against African green monkey Vero cells after 72 hrs by Alamar Blue assay
# Type: cell-based
# Details: chlorocebus sabaeus, read-out: ED50
# Summary of the method: (§1)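 Vero cells treated 72 h at 35 °C, 7% CO2, in quadruplicate wells, with untreated host-cell and DMSO toxicity controls. Alamar Blue was added at 10% of culture volume for 6 h at 35 °C, and absorbance read at 570 and 600 nm. Cytotoxicity was also scored by cell detachment under optical microscopy. Three biological replicates of 4 technical replicates each.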
row,SMILES,CC50 at 72 h
1,N#C[Se]CCOc1ccccc1Oc1ccccc1,> 20 µM
2,FC(F)(F)SCCOc1cccc(Oc2ccccc2)c1,> 20 µM
3,FC(F)(F)SCCOc1ccc(Oc2ccccc2)cc1,> 20 µM
4,N#CSCCOc1ccccc1Oc1ccccc1,> 20 µM
5,O=C(Cn1ccnc1[N+](=O)[O-])NCc1ccccc1 [BENZNIDAZOLE],> 10 µM
6,N#CCCCOc1ccc(Oc2ccccc2)cc1,> 20 µM
7,FC(F)(F)[Se]CCOc1ccc(Oc2ccccc2)cc1,> 20 µM
8,FC(F)(F)[Se]CCOc1cccc(Oc2ccccc2)c1,> 20 µM
9,N#CCCOc1ccc(Oc2ccccc2)cc1,> 20 µM
10,N#C[Se]CC1Cc2ccc(Oc3ccccc3)cc2O1 (racemic),> 20 µM

# System: Trypanosoma cruzi
# Test: Antitrypanosomal activity against tdTomato red expressing Trypanosoma cruzi CL amastigotes infected in gamma-irradiated African green monkey Vero cells assessed as inhibition of parasite growth at 6 uM after 72 hrs by fluorescence assay relative to untreated control
# Type: functional, organism-based
# Details: not given
row,SMILES,growth inhibition (GI)
1,COc1ccc(OCC[Se]C#N)cc1,inactive

# System: Trypanosoma cruzi
# Test: Antitrypanosomal activity against tdTomato red expressing Trypanosoma cruzi CL amastigotes infected in gamma-irradiated African green monkey Vero cells assessed as inhibition of parasite growth at 10 uM after 72 hrs by fluorescence assay relative to untreated control
# Type: functional
# Details: light or radiation study, read-out: GI
row,SMILES,inhibition of growth at 10 µM
1,N#C[Se]CCOc1ccccc1Oc1ccccc1,33%
2,FC(F)(F)SCCOc1ccc(Oc2ccccc2)cc1,12%
3,N#CSCCOc1ccccc1Oc1ccccc1,33%

# System: Trypanosoma cruzi
# Test: Antitrypanosomal activity against tdTomato red expressing Trypanosoma cruzi CL amastigotes infected in gamma-irradiated African green monkey Vero cells after 72 hrs by fluorescence assay
# Type: functional
# Details: light or radiation study, read-out: ED50 (the source's name)
# Summary of the method: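 Gamma-irradiated (2,000 Rads) Vero cells, 3.4 × 10^4/well in RPMI with 10% FBS, held overnight at 35 °C, 7% CO2. Infected 5 h with 3.4 × 10^5 tdTomato CL trypomastigotes/well, then washed. Compounds were serially diluted 1.56–25 µM in quadruplicate, with benznidazole reference at 0.39–6.25 µM. Fluorescence read 72 h post-infection. ED50 by non-linear regression, mean ± S.D. of 3 biological replicates.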
row,SMILES,EC50
1,FC(F)(F)SCCOc1cccc(Oc2ccccc2)c1,> 10 µM
2,FC(F)(F)[Se]CCOc1ccc(Oc2ccccc2)cc1,> 1 µM
3,N#C[Se]CC1Cc2ccc(Oc3ccccc3)cc2O1 (racemic),0.0939 µM

# System: Vero
# Test: Cytotoxicity against African green monkey Vero cells at 20 uM after 72 hrs by Alamar Blue assay
# Type: cell-based
# Details: chlorocebus sabaeus
# Summary of the method: as §1
row,SMILES,Activity
1,N#C[Se]CCOc1ccccc1,Toxic

# System: Vero
# Test: Cytotoxicity against African green monkey Vero cells at 15 to 20 uM after 72 hrs by Alamar Blue assay
# Type: cell-based
# Details: chlorocebus sabaeus
# Summary of the method: as §1
row,SMILES,Activity
1,N#C[Se]CCOc1ccc([N+](=O)[O-])cc1,Toxic
2,COc1ccc(OCC[Se]C#N)cc1,Toxic

# System: Trypanosoma cruzi
# Test: Antitrypanosomal activity against tdTomato red expressing Trypanosoma cruzi CL amastigotes infected in gamma-irradiated African green monkey Vero cells assessed as inhibition of parasite growth at 1 uM after 72 hrs by fluorescence assay relative to untreated control
# Type: functional
# Details: light or radiation study, read-out: GI
row,SMILES,inhibition of growth at 1 µM
1,FC(F)(F)[Se]CCOc1ccc(Oc2ccccc2)cc1,6.7%
2,FC(F)(F)[Se]CCOc1cccc(Oc2ccccc2)c1,30.9%
